# Measurements published in ChEMBL document CHEMBL4680124, “2-Styryl-4-aminoquinazoline derivatives as potent DNA-cleavage, p53-activation and in vivo effective anticancer agents” (Eur J Med Chem, 2020).
# Calls of active or inactive are those of the source. The rule behind the calls is not given here.
# Assays:
# [1] = tested on: MGC-803; assay: Induction of apoptosis in human MGC-803 cells assessed as necrotic cells at 0.5 uM measured after 24 hrs by Annexin-V/propidium iodide staining-based flow cytometric analysis (Rvb =6.05%)
# [2] = tested on: MGC-803; assay: Cell cycle arrest in human MGC-803 cells assessed as accumulation at S phase at 0.25 uM after 48 hrs by propidium iodide staining-based flow cytometric analysis (reference value: 45.1 %); type: functional
# [3] = tested on: MGC-803; assay: Induction of apoptosis in human MGC-803 cells assessed as cell shrinkage at 0.5 to 2.5 uM incubated for 24 hrs by Hoechst 33258 staining based analysis; type: functional; details: dose 0.5-2.5 µM
# Procedure, shortened: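 MGC-803 cells treated in six-well plates, fixed in 4% paraformaldehyde for 10 min, washed, stained with Hoechst 33258 for 5 min, and examined for nuclear morphology by fluorescence microscopy.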
# [4] = tested on: T-24; assay: Cytotoxicity against human T-24 cells […] assessed as reduction in cell viability preincubated for 48 hrs and measured after 4 hrs by MTT assay; type: functional, cell-based
# [5] = tested on: MGC-803; assay: Induction of apoptosis in human MGC-803 cells assessed as increase in nuclear chromatin condensation at 0.5 to 2.5 uM incubated for 24 hrs by Hoechst 33258 staining based analysis; type: functional, cell-based; details: dose 0.5-2.5 µM
# Procedure, shortened: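 Cells in six-well plates were treated for the indicated time, then fixed 10 min in 4% paraformaldehyde and washed twice in PBS. Nuclei were stained 5 min with Hoechst 33258, washed twice in PBS and examined by fluorescence microscopy.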
# [6] = tested on: MGC-803; assay: Cell cycle arrest in human MGC-803 cells assessed as accumulation at G1 phase at 0.25 uM after 48 hrs by propidium iodide staining-based flow cytometric analysis (reference value: 46.96 %); type: functional
# [7] = tested on: MGC-803; assay: Induction of apoptosis in human MGC-803 cells assessed as necrotic cells at 1 uM measured after 24 hrs by Annexin-V/propidium iodide staining-based flow cytometric analysis (Rvb =6.05%)
# [8] = tested on: MGC-803; assay: Induction of apoptosis in human MGC-803 cells assessed as late apoptotic cells at 2.5 uM measured after 24 hrs by Annexin-V/propidium iodide staining-based flow cytometric analysis (Rvb =0.93%)
# [9] = tested on: MGC-803; assay: Induction of DNA damage in human MGC-803 cells assessed as increase in p53 level at 2.5 uM measured after 24 hrs by Western blot analysis; type: functional, cell-based
# Procedure, shortened: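 MGC-803 cells (2×10^6) plated overnight, then treated for 24 h at 0.5, 1.0 or 2.5 µM (test agent) or 5.0 µM (comparator). Whole-cell lysates separated by SDS-PAGE, transferred to PVDF and probed with primary antibodies. AP-linked anti-rabbit IgG, ECL detection, β-actin loading control. Representative of three experiments.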
# [10] = tested on: MGC-803; assay: Antitumor activity against human MGC-803 cells xenografted in BALB/C nude mouse assessed as tumor growth inhibition at 10 mg/kg, ip administered every 2 days and measured 3 times per week; type: functional, organism-based; details: time 2.0 day
# Procedure, shortened: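 Male BALB/c nude mice, 6 weeks old, given 5×10^6 MGC-803 cells s.c. in the flank. When tumors reached about 80 mm3, mice were randomized (n = 6/group) and dosed i.p. every 2 days. Vehicle was 5% DMSO in saline. Drug solutions were 1.0 or 2.0 mg/mL (DMSO/saline). Tumor length and width plus body weight were measured three times weekly; volume = lw²/2. Mean ± SD.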
# [11] = tested on: DU-145; assay: Cytotoxicity against human DU145 cells expressing mutant type p53 assessed as reduction in cell viability preincubated for 48 hrs and measured after 4 hrs by MTT assay; type: functional, cell-based
# Procedure, shortened: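 MTT assay. Cells grown in DMEM (T24, MGC-803, A549, HL-7702), RPMI-1640 (DU145) or DMEM-F12 (PC-3), each with 10% FBS. Exposed to 1.25–20 µM in medium with 1% DMSO for 48 h, then MTT for 4 h. Formazan dissolved in DMSO and read at 570 nm. Five wells per concentration; means ± SD of independent repeats.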
# [12] = tested on: MGC-803; assay: Induction of apoptosis in human MGC-803 cells assessed as increase in p21 protein expression upto 2.5 uM incubated for 24 hrs by Western blot analysis; type: functional, cell-based; details: dose microM <=2.5, time 24.0 hrs
# Procedure, shortened: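 MGC-803 cells (2×10^6) cultured overnight, then exposed 24 h to 0.5, 1.0 or 2.5 μM, or 5.0 μM for the reference agent. Lysates were resolved by SDS-PAGE, transferred to PVDF and probed with primary antibodies. Detection used AP-linked anti-rabbit IgG and ECL. β-actin served as loading control.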
# [13] = tested on: MGC-803; assay: Induction of apoptosis in human MGC-803 cells assessed as activation of caspase 9 at 2.5 uM incubated for 24 hrs by flow cytometric analysis (reference value: 2.82%); type: functional
# [14] = tested on: Calf thymus DNA; assay: Binding affinity to calf thymus DNA assessed as quenching in emission band measured at 0.5:1 to 5:1 compound to EB ratio by ethidium bromide competitive displacement assay; details: Bos taurus
# Procedure, shortened: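 Competitive displacement using EB (10 µM) with ct-DNA (20 µM) in Tris-HCl, pH 7.4, 25 °C. Compound added stepwise from 10 to 100 µM; 5 min equilibration after each addition, then fluorescence emission recorded (slits 5 nm). Quenching constant from the Stern–Volmer equation.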
# [15] = tested on: MGC-803; assay: Induction of apoptosis in human MGC-803 cells assessed as late apoptotic cells at 0.5 uM measured after 24 hrs by Annexin-V/propidium iodide staining-based flow cytometric analysis (Rvb =0.93%)
# [16] = tested on: MGC-803; assay: Cell cycle arrest in human MGC-803 cells assessed as accumulation at G2/M phase at 0.25 uM after 48 hrs by propidium iodide staining-based flow cytometric analysis (reference value: 7.94%); type: functional
# [17] = tested on: MGC-803; assay: Cell cycle arrest in human MGC-803 cells assessed as accumulation at G2/M phase at 0.125 uM after 48 hrs by propidium iodide staining-based flow cytometric analysis (reference value: 7.94%); type: functional
# [18] = tested on: MGC-803; assay: Induction of apoptosis in human MGC-803 cells assessed as activation of caspase 3 at 2.5 uM incubated for 24 hrs by flow cytometric analysis (reference value: 1.47%); type: functional
# [19] = tested on: MGC-803; assay: Induction of apoptosis in human MGC-803 cells assessed as viable cells at 2.5 uM measured after 24 hrs by Annexin-V/propidium iodide staining-based flow cytometric analysis (Rvb =92.2 %); details: MGC-803, 24 h
# [20] = tested on: MGC-803; assay: Induction of apoptosis in human MGC-803 cells assessed as early apoptotic cells at 1 uM measured after 24 hrs by Annexin-V/propidium iodide staining-based flow cytometric analysis (Rvb =0.84%)
# [21] = tested on: MGC-803; assay: Induction of apoptosis in human MGC-803 cells assessed as increase in Bak expression at 0.5 to 2.5 uM measured after 24 hrs by Western blot analysis; details: dose 0.5-2.5 µM
# [22] = tested on: MGC-803; assay: Induction of apoptosis in human MGC-803 cells assessed as viable cells at 0.5 uM measured after 24 hrs by Annexin-V/propidium iodide staining-based flow cytometric analysis (Rvb =92.2 %); details: MGC-803, 24 h
smiles,measurement,setting,value
NCCCCNc1nc(/C=C/c2ccc([N+](=O)[O-])cc2)nc2ccccc12,Activity,[1],8.13%
same,Activity,[2],36.91%
same,Activity,[3],Active
same,IC50,[4],1790 nM
same,Activity,[5],Active
same,Activity,[6],7.66%
same,Activity,[7],2.21%
same,Activity,[8],55.9%
same,Activity,[9],Active
same,Activity,[10],Active
same,IC50,[11],4150 nM
same,Activity,[12],Active
same,Activity,[13],57.35%
same,Activity,[14],Active
same,Activity,[15],6.91%
same,Activity,[16],55.43%
same,Activity,[17],18.16%
same,Activity,[18],22.98%
same,viability at 2.5 µM,[19],14.8%
same,Activity,[20],27.5%
same,Activity,[21],inactive
same,viability at 0.5 µM,[22],71%
